Screens as filed in PubChem.
Only some compounds are listed: those with a hit (about 1.3% of all), similar ones and a draw of the others.
TbHK1 inh: T. brucei hexokinase 1 inhibition; recombinant TbHK1, G6PDH-coupled NADH A340; actives 0.11% (n = 220,000); inhibition, % at 10 µM;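 active means inhibition of 50% or more in the single-dose primary screen; inactive means inhibition below 50%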
Diaph inh CS: diaphorase inhibition or chemical oxidation counter-screen. diaphorase resazurin-to-resorufin fluorescence, NADH, 16 min; bacterial (C. kluyveri) enzyme, not human. inhibition, % at 20 µM. actives 0.69% (n = 190,000);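 active means primary screen inhibition at 20 µM above a set limit, cut at about 50% in these data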
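Test system: Clostridium kluyveri diaphorase enzyme / Quantity: diaphorase at 0.14 U/mL in enzyme working solution / Incubation: 16-min room-temperature incubation before reading / Benchmarks: NADH-free wells as positive control, DMSO-only neutral wells / Signal: resorufin fluorescence 544/590 nm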
PfGluPho inh: PfG6PD (Plasmodium falciparum) enzyme inhibition | PfGluPho enzyme, NADPH resazurin-diaphorase fluorescence | inhibition, % at 20 µM | actives 0.78% (n = 350,000) | AID 504690;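 active means inhibition reaching at least a set limit at 20 µM in the primary screen, cut at about 59% in these data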
HKDC1 inh: HKDC1 (human) hexokinase inhibition; Q2TB90; recombinant HKDC1, G6PDH/diaphorase resazurin coupled fluorescence; inhibition, % at 20 µM; actives 0.16% (n = 340,000); AID 493160;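 active means inhibition above about 35% when tested at 20 µM, limit read from the data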
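Material: recombinant HKDC1 hexokinase; Amount: HKDC1 at 5 µg/mL; Medium: Tris pH 8.0 buffer with MgCl2, Tween-20, BSA, BME; Schedule: 90 min reaction incubation at room temperature, dark; Technique: coupled resazurin fluorescence, excitation 525 nm, emission 613 nm.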
G6PDH counter: L. mesenteroides G6PDH inhibition counter-screen; Purified L. mesenteroides G6PDH, diaphorase/resazurin coupled fluorescence, 45 min; inhibition, % at 5 µM; actives 0.12% (n = 200,000); in the data active means inhibition above about 50%
PfGluPho conf: PfG6PD inhibition, single-dose confirmed; shares compounds with PfGluPho inh; inhibition, % at 20 µM; recombinant PfGluPho, NADPH-diaphorase-resazurin fluorescence; actives 34% (n = 2,400);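 active means inhibition of at least 50% at 20 µM in any single replicate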
Diaph ctr 10uM: counter-screen for P. falciparum G6PD inhibitors: diaphorase inhibitors, oxidizers | diaphorase-coupled resazurin reduction, fluorescence, NADPH 10 uM | inhibition, % at 20 µM | actives 39% (n = 820) | shares compounds with PfGluPho inh | AID 504862;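 active means average inhibition reaching 50% or more with the compound at 20 µM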;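 further: resorufin red fluorescence formed as diaphorase reduces resazurin using NADPH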
Diaph ctr 30uM: diaphorase inhibition or oxidation at 30 uM NADPH. shares compounds with PfGluPho inh. Diaphorase/resazurin coupled assay, resorufin fluorescence. inhibition, % at 20 µM. actives 29% (n = 820);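 active means inhibition averaging 50% or more, tested at 20 µM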
Numbers stand for hits; 0 = inactive; - = not tested or not shown.

SMILES	TbHK1 inh	Diaph inh CS	PfGluPho inh	HKDC1 inh	G6PDH counter	PfGluPho conf	others
O=C(Nc1ccc(N2CCN(C(=O)c3ccccc3)CC2)c(Cl)c1)c1ccco1	0	0	0	0	0	-
COc1ccc(O)c(/C=N/N2CCCCC2)c1	-	-	0	0	-	-
COc1ccc(C(=O)Nc2sc3c(c2C(=O)O)CC(C)(C)OC3)cc1	0	0	91	0	0	48	Diaph ctr 10uM=0;Diaph ctr 30uM=0
O=C(Nc1ccc(Cl)c(Cl)c1)c1ccc2c(c1)OCO2	-	-	0	0	-	-
CNc1ccc(Br)cc(C(=O)/C=C/c2cc(OC)ccc2OC)c1=O	0	0	0	0	0	-
CCC(=O)N1CCN(c2ccc(NC(=O)c3cc4ccccc4o3)cc2Cl)CC1	0	0	118	0	0	84	Diaph ctr 10uM=72;Diaph ctr 30uM=61
COC(=O)c1cccc(NS(=O)(=O)c2cccs2)c1C	0	0	0	0	0	-
[O-]/[N+](=C/c1ccco1)c1ccccc1	-	-	0	0	-	-
CC1(C)CC(=O)C2=C(C1)N=C1c3ccccc3C(=O)C1C2c1ccc(Cl)cc1 (centres undefined)	0	0	84	0	0	0
O=C(NC(=S)NCCN1CCOCC1)c1ccc(F)cc1	0	0	0	0	0	-
CC(=O)OCCNc1cc(N2CCN(C)CC2)c2noc3c2c1C(=O)c1ccccc1-3	0	0	85	0	0	0
Cn1ncc(N=Cc2ccccc2)c1C(N)=O	0	0	0	0	0	-
CCc1nnc(N/N=C/c2ccc(-c3ccc([N+](=O)[O-])cc3)o2)n1N	0	0	69	0	0	0
CCOC(=O)C1=CC[C@@H](c2ccco2)N(S(=O)(=O)c2ccc(C)cc2)[C@H]1C(=O)OCC	-	-	0	0	-	-
Cc1ccc(NC(=O)c2cc(N3C(=O)C=CC3=O)ccc2N2CCOCC2)cc1Cl	0	0	74	0	0	102	Diaph ctr 10uM=0;Diaph ctr 30uM=0
Cc1sc2c(c1C)C(=O)/C(=C\Nc1ccncc1)S(=O)(=O)N2C	0	-	0	0	-	-
CCCCNc1c(-c2cccc(-c3cc(C(C)=O)cs3)c2)nc2ccc(C)cn12	-	-	67	0	-	0
O=C(c1ccc(Cl)cc1)c1ccccc1C(=O)N1CCOCC1	0	0	62.9	0	0	0
O=C(Cc1ccc(F)cc1)Nc1ccc2[nH]ncc2c1	-	-	0	0	-	-
Cc1ccc(S(=O)(=O)N(C)C[C@H]2OCc3cn(nn3)CCCC(=O)N([C@@H](C)CO)C[C@@H]2C)cc1	-	-	0	-	-	-
c1coc(-c2cnc3ccccc3n2)c1	-	-	0	-	-	-
CCN(CC)c1ccc(NC(=O)c2ccccc2F)cc1S(=O)(=O)Nc1ccccc1OC	0	0	0	0	0	-
COc1ccc(OCc2nc3ccccc3[nH]2)cc1	0	0	0	0	0	-
CCOC(=O)c1c2c(n(-c3ccc(OC)cc3)c1C)C(=O)C(=O)c1ccccc1-2	-	-	72	0	-	0
O=C(Nc1cc(Cl)ccc1N1CCOCC1)c1ccc2c(c1)OCO2	-	-	0	-	-	-
SMILES	TbHK1 inh	Diaph inh CS	PfGluPho inh	HKDC1 inh	G6PDH counter	PfGluPho conf	others
CC(C)c1nnc(NC(=O)c2cc3ccccc3o2)s1	-	-	66	0	-	54	Diaph ctr 10uM=0;Diaph ctr 30uM=0
COc1ccc(N(C(=O)COc2cccc(C)c2)S(=O)(=O)c2ccc(C)cc2)cc1	0	0	0	0	0	-
Cc1cc(Nc2ccc(Cl)cc2)nc(NCc2ccccc2)n1	0	0	60.5	0	0	0
C/C(=N\Nc1ccc([N+](=O)[O-])cc1)c1ccc(O)cc1	0	0	66	0	0	0
CC(C)(C)c1ccc(OCCn2nc(C(=O)O)c3ccccc3c2=O)cc1	-	-	62.4	0	-	0
O=S(=O)(c1cccs1)N1CCCc2cccc(O)c21	0	0	93	0	0	0
CN1C/C(=C/c2ccncc2)C(=O)/C(=C/c2ccncc2)C1	-	-	0	0	-	-
CC(C)n1c(O)c(N=NC(=O)CNC(=O)CCc2ccccc2)c2ccccc21	0	-	0	0	-	-
CN(C)S(=O)(=O)c1ccc(C(=O)Nc2ccc(CN3CCCC3)cc2)cc1	0	0	0	0	0	-
CCCCOc1ccc(N(CC(=O)NCc2ccco2)C(=O)CCC(=O)Nc2nccs2)cc1	-	-	0	0	-	-
COc1ccccc1N1CCN(CC(=O)Nc2ccc(C)c(F)c2)CC1	0	0	0	0	0	-
CCCCOc1cc(NCc2ccccc2)c2ncn(C(C)C)c2c1	-	-	72.7	0	-	0
CCOC(=O)c1c(NC(=O)C(Sc2ccccc2)c2ccccc2)sc(C(=O)N(C)C)c1C (centres undefined)	0	0	79	0	0	0
O=[N+]([O-])c1ccc2nc(-c3ccc(Cl)cc3)n(OCc3ccccc3)c2c1	0	0	122	0	0	0
O=S(=O)(c1ccccc1)N1CCN=C1SCc1ccccc1	0	0	79	0	0	0
CN=c1sc2c(n1C)C(=O)c1ccccc1C2=O	-	-	72.2	0	-	0
CCN(CC)c1ccc(N=C2C(=O)Nc3ccccc32)cc1	-	-	68.1	0	-	0
CCOC(=O)C(C)On1c(-c2ccccc2)nc2ccc([N+](=O)[O-])cc21 (centres undefined)	0	0	62	0	0	0
Cc1ccc(NC(=O)COc2cccnc2[N+](=O)[O-])cc1S(=O)(=O)N1CCOCC1	0	0	0	0	0	-
